Measurements taken from ChEMBL document CHEMBL1148007, “Synthesis of new S-derivatives of clubbed triazolyl thiazole as anti-Mycobacterium tuberculosis agents” (Bioorg Med Chem, 2007).

Experiments:
[1] = tested on: Mycobacterium tuberculosis; experiment: Antitubercular activity against Mycobacterium tuberculosis H37Rv by MABA assay; type: functional
Procedure, shortened: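 Actives re-tested at lower concentrations against H37Rv (ATCC 27294) in BACTEC 12B medium by Microplate Alamar Blue Assay. MIC taken as lowest concentration giving […] fluorescence reduction versus controls; rifampin reference.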

[2] = Cytotoxicity against Vero-C1008 cells at 6.25 to 50 ug/mL by neutral red uptake assay; type: cell-based; details: chlorocebus sabaeus
Procedure, shortened: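 Vero-C-1008 cells exposed to 6.25 to 50 μg/mL compound; viability read by neutral red uptake.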

Pseudomonas aeruginosa = experiment: Antibacterial activity against Pseudomonas aeruginosa at 50 to 100 uM after 24 hrs by well diffusion method; type: functional
Procedure, shortened: (§1)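 Nutrient agar plates with 10 mm wells cut by cork borer; 24-h subcultured bacteria swabbed on. Compounds dissolved in chloroform, 50 to 100 μM added to wells, gentamycin as standard. Incubated 24 h at 24–28 °C; inhibition zone diameter measured and converted to percent inhibition.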

Escherichia coli = experiment: Antibacterial activity against Escherichia coli at 50 to 100 uM after 24 hrs by well diffusion method; type: functional; procedure, shortened: as §1
Salmonella typhi = experiment: Antibacterial activity against Salmonella typhi at 50 to 100 uM after 24 hrs by well diffusion method; type: functional, Salmonella enterica subsp. enterica serovar Typhi; design: unit not given here; procedure, shortened: as §1
[3] = tested on: Mycobacterium tuberculosis; experiment: Antitubercular activity against Mycobacterium tuberculosis H37Rv at 6.25 ug/mL by MABA assay; type: functional; details: read-out: GI
Procedure, shortened: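 Primary screen against M. tuberculosis H37Rv (ATCC 27294) in BACTEC 12B medium by broth microdilution Microplate Alamar Blue Assay; fluorescent compounds run instead in BACTEC 460 radiometric system. Compounds above 95% inhibition counted active.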

Staphylococcus aureus = experiment: Antibacterial activity against Staphylococcus aureus at 50 to 100 uM after 24 hrs by well diffusion method; type: functional; procedure, shortened: as §1

| Structure (SMILES) | MIC [1] | Activity [2] | inhibition zone (Pseudomonas aeruginosa) [mm] | inhibition zone (Escherichia coli) [mm] | Inhibition (Salmonella typhi) | inhibition of growth at 6.25 µg/mL [3] [%] | inhibition zone (Staphylococcus aureus) [mm] |
| --- | --- | --- | --- | --- | --- | --- | --- |
| O=C(CSc1nnc(Cc2csc(NC(=O)CCl)n2)n1NC(=O)c1ccc(Cl)cc1)N/N=C/c1ccccc1 | 3.13 µM | Non-toxic | 19 | 19 | 17 | 96 | 24 |
| O=C(CSc1nnc(Cc2csc(NC(=O)CCl)n2)n1NC(=O)c1cccc([N+](=O)[O-])c1)N/N=C/c1ccccc1 | 1.56 µM | Non-toxic | 30 | 26 | 25 | 100 | 31 |
| NNC(=O)CSc1nnc(Cc2csc(NC(=O)c3ccccc3)n2)n1NC(=O)c1ccc(Cl)cc1 | 6.25 µM | Non-toxic | 32 | 26 | 24 | 96 | 32 |
| CC(=O)Nc1nc(Cc2nnc(S)n2NC(=O)c2ccc(Cl)cc2)cs1 | 6.25 µM | Non-toxic | 16 | 20 | 16 | 96 | 16 |
| CC(=O)Nc1nc(Cc2nnc(SCC(=O)N/N=C/c3ccccc3)n2NC(=O)c2cccc([N+](=O)[O-])c2)cs1 | 0.78 µM | Non-toxic | 31 | 24 | 26 | 100 | 30 |
| CC(=O)Nc1nc(Cc2nnc(SCC#N)n2NC(=O)c2ccc(Cl)cc2)cs1 | 3.13 µM | Non-toxic | 20 | 23 | 24 | 96 | 28 |
| CC(=O)Nc1nc(Cc2nnc(S)n2NC(=O)c2cccc([N+](=O)[O-])c2)cs1 | 6.25 µM | Non-toxic | 16 | 12 | 12 | 100 | 16 |
| N#CCSc1nnc(Cc2csc(NCCC(=O)O)n2)n1NC(=O)c1ccc(Cl)cc1 | 3.13 µM | Non-toxic | 29 | 21 | 25 | 100 | 30 |
| O=C(CSc1nnc(Cc2csc(NC(=O)c3ccccc3)n2)n1NC(=O)c1ccc(Cl)cc1)N/N=C/c1ccccc1 | 3.13 µM | Non-toxic | 24 | 23 | 21 | 96 | 21 |
| O=C(O)CCNc1nc(Cc2nnc(SCC(=O)N/N=C/c3ccccc3)n2NC(=O)c2cccc([N+](=O)[O-])c2)cs1 | 1.56 µM | Non-toxic | 32 | 26 | 27 | 96 | 30 |
| N#CCSc1nnc(Cc2csc(NC(=O)CCl)n2)n1NC(=O)c1ccc(Cl)cc1 | 3.13 µM | Non-toxic | 28 | 26 | 16 | 96 | 24 |
| O=C(O)CCNc1nc(Cc2nnc(S)n2NC(=O)c2ccc(Cl)cc2)cs1 | 6.25 µM | Non-toxic | 17 | 15 | 22 | 96 | 11 |
| N#CCSc1nnc(Cc2csc(NC(=O)c3ccccc3)n2)n1NC(=O)c1ccc(Cl)cc1 | 3.13 µM | Non-toxic | 27 | 27 | 19 | 96 | 31 |
| NNC(=O)CSc1nnc(Cc2csc(NC(=O)CCl)n2)n1NC(=O)c1cccc([N+](=O)[O-])c1 | 6.25 µM | Non-toxic | 20 | 19 | 18 | 96 | 29 |
| N#CCSc1nnc(Cc2csc(NC(=O)c3ccccc3)n2)n1NC(=O)c1cccc([N+](=O)[O-])c1 | < 6.25 µg/mL | Non-toxic | 24 | 22 | 17 | 96 | 28 |
| O=C(Nc1nc(Cc2nnc(S)n2NC(=O)c2cccc([N+](=O)[O-])c2)cs1)c1ccccc1 | 6.25 µM | Non-toxic | 24 | 16 | 12 | 96 | 11 |
| Nn1c(S)nnc1Cc1csc(NC(=O)c2ccccc2)n1 | 6.25 µM | Non-toxic | 20 | 18 | 14 | 96 | 22 |
| CC(=O)Nc1nc(Cc2nnc(SCC(=O)NN)n2NC(=O)c2ccc(Cl)cc2)cs1 | 6.25 µM | Non-toxic | 16 | 12 | 14 | 96 | 16 |
| N#CCSc1nnc(Cc2csc(NC(=O)CCl)n2)n1NC(=O)c1cccc([N+](=O)[O-])c1 | < 6.25 µg/mL | Non-toxic | 24 | 19 | 24 | 100 | 24 |
| NNC(=O)CSc1nnc(Cc2csc(NC(=O)CCl)n2)n1NC(=O)c1ccc(Cl)cc1 | 6.25 µM | Non-toxic | 18 | 12 | 12 | 96 | 16 |
